In ChEMBL document CHEMBL1681751, “Synthesis and biological evaluation of imidazolo[2,1-b]benzothiazole derivatives, as potential p53 inhibitors” (Bioorg Med Chem, 2011):
The source made the active and inactive calls. The rule behind the calls is not given here.

Columns and labels:
IGROV-1 [1] = experiment: Antiproliferative activity against human IGROV1 cells after 72 hrs by cell counter; format: functional, cell-based
Summary of the method: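 Log-phase cells seeded in duplicate; for the paclitaxel combination, cells got compound 2 h before the antimicrotubule agent. Final DMSO at most 0.5%. After treatment, adherent cells were trypsinized and counted with a cell counter. IC50 is the concentration giving 50% fewer cells than untreated control.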

IGROV-1 [2] = experiment: Reduction of paclitaxel-induced p21 expression in human IGROV1 cells at 10 uM after 24 hrs by Western blot analysis; format: functional, cell-based
Summary of the method: (§1)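 IGROV-1 cells were treated 24 h with paclitaxel 0.12 µM, compound, or both, then lysed. p53 and p21waf1 were detected by Western blot.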

IGROV-1 [3] = experiment: Reduction of paclitaxel-induced p21 expression in human IGROV1 cells at 5 uM after 24 hrs by Western blot analysis; format: functional, cell-based; summary of the method: as §1
IGROV-1 [4] = experiment: Reduction of paclitaxel-induced p21 expression in human IGROV1 cells at 0.3 uM after 24 hrs by Western blot analysis; format: functional, cell-based; summary of the method: as §1
IGROV-1 [5] = experiment: Reduction of paclitaxel-induced p21 expression in human IGROV1 cells at 0.12 uM after 24 hrs by Western blot analysis; format: functional, cell-based; summary of the method: as §1
U2OS = experiment: Antitumor activity against human U2OS cells xenografted in athymic Swiss nude mouse at 24 mg/kg, iv administered every 4 days relative to paclitaxel; format: functional, organism-based; parameters: dose 24 mg/kg
Summary of the method: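 U2OS osteosarcoma tumors were grown sc in female athymic Swiss nude mice from 10^7 cells/mouse and kept by serial fragment passage. Dosing was iv every four days for 4 administrations, alone or combined with paclitaxel, starting at about 80 mm3. Controls received solvent. Tumor growth and complete regressions were followed.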

IGROV-1 [6] = experiment: Induction of apoptosis in human IGROV1 cells at 0.12 uM after 72 hrs by TUNEL assay; format: functional
Summary of the method: (§2)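 IGROV-1 cells were exposed for 72 h; in the combination they were pretreated 2 h with compound before paclitaxel. Cells were fixed in 4% paraformaldehyde for 60 min at room temperature and washed. TUNEL labelling with fluorescein was read by flow cytometry as % TUNEL-positive cells, with at least three independent experiments.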

IGROV-1 [7] = experiment: Induction of apoptosis in human IGROV1 cells at 5 uM after 72 hrs by TUNEL assay; format: functional; summary of the method: as §2
Mus musculus [8] = experiment: Toxicity in athymic Swiss nude mouse assessed as body weight loss at 18 mg/kg, iv every 4 days for 4 administration; format: organism-based; parameters: dose 18 mg/kg, route intravenous; settings: in vivo, 96 h
Summary of the method: (§3)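 Female athymic Swiss nude mice with sc IGROV-1 xenografts were dosed iv every four days for 4 administrations (q4dx4), 4 mice per group. Toxicity was scored as % body weight loss from drug treatment, with lethal toxicity counted per group.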

IGROV-1 [9] = experiment: Antitumor activity against human IGROV1 cells xenografted in athymic Swiss nude mouse assessed as tumor volume inhibition at 18 mg/kg, iv every 4 days for 4 administration; format: functional; parameters: scale not given: the % may be the effect or the level left
Summary of the method: (§4)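 Female athymic Swiss nude mice received IGROV-1 tumors sc in the right flank (10^7 cells/mouse), then maintained by serial sc passage of about 3x3x3 mm fragments. Dosing was iv, q4dx4, starting when tumors were about 80 mg. Read-out was % tumor volume inhibition, treated vs control, 4 mice per group, Student's t-test vs control.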

Mus musculus [10] = experiment: Toxicity in athymic Swiss nude mouse assessed as lethal toxicity at 18 mg/kg, iv every 4 days for 4 administration; format: organism-based; parameters: dose 18 mg/kg, route intravenous; settings: in vivo, 96 h
Summary of the method: (§5)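 Female athymic Swiss nude mice bearing sc IGROV-1 human ovarian carcinoma xenografts (10^7 exponentially growing cells/mouse into right flank; lines kept by serial sc fragment passage). Dosed iv every four days for 4 administrations (q4dx4), starting when tumors were measurable (around 80 mg). Lethal toxicity scored as animals dying per group (4 mice/group).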

Mus musculus [11] = experiment: Toxicity in athymic Swiss nude mouse assessed as lethal toxicity at 9 mg/kg, iv every 4 days for 4 administration; format: organism-based; parameters: dose 9 mg/kg, route intravenous; settings: in vivo, 96 h; summary of the method: as §5
Mus musculus [12] = experiment: Toxicity in athymic Swiss nude mouse assessed as body weight loss at 9 mg/kg, iv every 4 days for 4 administration; format: organism-based; parameters: dose 9 mg/kg, route intravenous; settings: in vivo, 96 h; summary of the method: as §3
IGROV-1 [13] = experiment: Antitumor activity against human IGROV1 cells xenografted in athymic Swiss nude mouse assessed as tumor volume inhibition at 9 mg/kg, iv every 4 days for 4 administration; format: functional; parameters: scale not given: the % may be the effect or the level left; summary of the method: as §4
Mus musculus [14] = experiment: Toxicity in athymic Swiss nude mouse assessed as body weight loss at 3 mg/kg, iv every 4 days for 4 administration; format: organism-based; parameters: dose 3 mg/kg, route intravenous; settings: in vivo, 96 h; summary of the method: as §3
Mus musculus [15] = experiment: Toxicity in athymic Swiss nude mouse assessed as lethal toxicity at 3 mg/kg, iv every 4 days for 4 administration; format: organism-based; parameters: dose 3 mg/kg, route intravenous; settings: in vivo, 96 h; summary of the method: as §5
IGROV-1 [16] = experiment: Antitumor activity against human IGROV1 cells xenografted in athymic Swiss nude mouse assessed as tumor volume inhibition at 3 mg/kg, iv every 4 days for 4 administration; format: functional; parameters: scale not given: the % may be the effect or the level left; summary of the method: as §4

Cn1c2ccccc2n2cc(-c3ccc(C#N)cc3)nc12
IC50 (IGROV-1 [1]; Homo sapiens, IGROV-1, 72 h): 7 µM

Nc1ccc(-c2cn3c(n2)sc2ccccc23)cc1 [listing 1 of 3 here]
Activity (IGROV-1 [2]): Active
Activity (IGROV-1 [3]): Active
Activity (IGROV-1 [4]): Active
Activity (IGROV-1 [5]): Active

Nc1ccc(-c2cn3c(n2)sc2ccccc23)cc1 [listing 2 of 3 here]
IC50 (IGROV-1 [1]; igrov-1): 1 µM

CC(=O)O[C@H]1C(=O)[C@@]2(C)[C@H]([C@H](OC(=O)c3ccccc3)[C@]3(O)C[C@H](OC(=O)[C@H](O)[C@@H](NC(=O)c4ccccc4)c4ccccc4)C(C)=C1C3(C)C)[C@]1(OC(C)=O)CO[C@@H]1C[C@@H]2O [PACLITAXEL]
Activity (U2OS): inactive
Activity (IGROV-1 [6]): 13%

CC(=O)NCc1ccc(-c2cn3c(n2)sc2ccccc23)cc1
IC50 (IGROV-1 [1]; Homo sapiens, IGROV-1, 72 h): 12 µM

NCc1ccc(-c2cn3c(n2)sc2ccccc23)cc1 [listing 1 of 2 here]
Activity (IGROV-1 [2]): Active
Activity (IGROV-1 [3]): Active
Activity (IGROV-1 [4]): Active
Activity (IGROV-1 [5]): Active

Nc1ccc(-c2cn3c4c(sc3n2)CCCC4)cc1 [listing 1 of 3 here]
IC50 (IGROV-1 [1]; igrov-1): 19 µM

CCn1c2ccccc2n2cc(-c3ccc(C#N)cc3)nc12
IC50 (IGROV-1 [1]; Homo sapiens, IGROV-1, 72 h): 4.5 µM

Nc1ccc(-c2cn3c4c(sc3n2)CCCC4)cc1 [listing 2 of 3 here]
Activity (IGROV-1 [2]): Active
Activity (IGROV-1 [3]): Active
Activity (IGROV-1 [4]): Active
Activity (IGROV-1 [5]): Active

CC(=O)NCc1ccc(-c2cn3c4c(sc3n2)CCCC4)cc1
IC50 (IGROV-1 [1]; Homo sapiens, IGROV-1, 72 h): 28 µM

Nc1ccc(-c2cn3c(n2)sc2ccccc23)cc1 [listing 3 of 3 here]
IC50 (IGROV-1 [1]; igrov-1): 5 µM

Nc1ccc(-c2cn3c4c(sc3n2)CCCC4)cc1 [listing 3 of 3 here]
IC50 (IGROV-1 [1]; igrov-1): 4 µM
Activity (IGROV-1 [7]): 4%

O=Cc1ccc(-c2cn3c(n2)sc2ccccc23)cc1
IC50 (IGROV-1 [1]; Homo sapiens, IGROV-1, 72 h): 6 µM

O=[N+]([O-])c1ccc(-c2cn3c(n2)sc2ccccc23)cc1
IC50 (IGROV-1 [1]; Homo sapiens, IGROV-1, 72 h): 2 µM

COc1ccc(-c2ccc(-c3cn4c(n3)sc3ccccc34)cc2)cc1
IC50 (IGROV-1 [1]; Homo sapiens, IGROV-1, 72 h): < 1 µM

NCc1ccc(-c2cn3c(n2)sc2ccccc23)cc1 [listing 2 of 2 here]
IC50 (IGROV-1 [1]; igrov-1): 0.03 µM

Cc1ccc(-c2cn3c(n2)sc2ccccc23)cc1
IC50 (IGROV-1 [1]; Homo sapiens, IGROV-1, 72 h): 0.3 µM

Cc1ccc(-c2cn3c4c(sc3n2)CCCC4)cc1
IC50 (IGROV-1 [1]; Homo sapiens, IGROV-1, 72 h): 23 µM

NCc1ccc(-c2cn3c4c(sc3n2)CCCC4)cc1 [listing 1 of 2 here]
Activity (IGROV-1 [2]): Active
Activity (IGROV-1 [3]): Active
Activity (IGROV-1 [4]): Active
Activity (IGROV-1 [5]): Active

CC(C)NC(=O)CCNCc1ccc(-c2cn3c(n2)sc2ccccc23)cc1
IC50 (IGROV-1 [1]; Homo sapiens, IGROV-1, 72 h): 5 µM

OCc1ccc(-c2cn3c(n2)sc2ccccc23)cc1
IC50 (IGROV-1 [1]; Homo sapiens, IGROV-1, 72 h): 7 µM

Cl.NCc1ccc(-c2cn3c4c(sc3n2)CCCC4)cc1
Activity (Mus musculus [8]): 4%
Activity (IGROV-1 [9]): 27%
IC50 (IGROV-1 [1]; igrov-1): 31 µM
Activity (Mus musculus [10]): Non-toxic
Activity (Mus musculus [11]): Non-toxic
Activity (Mus musculus [12]): 6%
Activity (IGROV-1 [13]): 21%

NCCC(=O)NCc1ccc(-c2cn3c(n2)sc2ccccc23)cc1
IC50 (IGROV-1 [1]; Homo sapiens, IGROV-1, 72 h): 3 µM

Cl.NCc1ccc(-c2cn3c(n2)sc2ccccc23)cc1
IC50 (IGROV-1 [1]; igrov-1): 0.3 µM
Activity (Mus musculus [14]): 3%
Activity (Mus musculus [11]): Non-toxic
Activity (Mus musculus [12]): 5%
Activity (IGROV-1 [13]): 46%
Activity (Mus musculus [15]): Non-toxic
Activity (IGROV-1 [16]): 15%

NCc1ccc(-c2cn3c4c(sc3n2)CCCC4)cc1 [listing 2 of 2 here]
IC50 (IGROV-1 [1]; igrov-1): 12 µM

N#Cc1ccc(-c2cn3c4c(sc3n2)CCCC4)cc1
IC50 (IGROV-1 [1]; Homo sapiens, IGROV-1, 72 h): 8 µM

N#Cc1ccc(-c2cn3c(n2)sc2ccccc23)cc1
IC50 (IGROV-1 [1]; Homo sapiens, IGROV-1, 72 h): 0.03 µM

Brc1ccc(-c2cn3c(n2)sc2ccccc23)cc1
IC50 (IGROV-1 [1]; Homo sapiens, IGROV-1, 72 h): 0.3 µM
